# A selection: hits, their analogues and other compounds. The true share with any hit is near 2.2%.
# IEC-6 cytotox: cytotoxicity in IEC-6 intestinal epithelial cells, primary screen, cytotoxicity control for KLF5 inhibitor project, cell-based, luminescence. inhibition, % at 5 µM. AID 1825, 2009. IEC-6 cytotoxicity, luminescence viability. hit rate 0.78% among 290,000; in the data active means inhibition above about 22%;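 further: 0% = plate median of test compound wells and 100% = cytotoxic reference compound wells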
# BaF3 tox: parental Ba/F3 cell viability inhibition, counter-screen for JAK2V617F inhibitor project, murine pro-B, CellTiter-Glo luminescence | inhibition, % at 5.6 µM | CellTiter-Glo ATP luminescence | hit rate 1.1% among 220,000;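 active means inhibition above a per-campaign cutoff, the mean inhibition of all tested compounds plus 3 SD, cut at about 27% in these data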;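 further: 0% = DMSO wells and 100% = JAK Inhibitor I control wells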
# MT stabilizer: microtubule stabilizers in HeLa cells, primary screen, imaging, high-content imaging. hit rate 0.83% among 200,000. % tubulin-high responders, % at 10 µM. HeLa tubulin immunostaining HCS, 24 h; share of cells brighter than vehicle mean+2SD;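 active means plate Z-score above 3 for both tubulin-high and condensed-nucleus cell shares, with cell loss under 80%, at 10 µM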;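 further: anti alpha tubulin signal scored within the nucleus-defined area of each cell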
# bCat nuc transl: modulators of beta-catenin nuclear translocation, primary screen, imaging, HeLa cells, immunofluorescence, high-content | nuclear translocation activity, % at 5 µM | hit rate 0.3% among 190,000;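 active means nuclear translocation activity above 50% at 5 µM, with a well cell count of 50 or more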;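 further: per-cell ratio of nuclear to cytoplasmic median beta-catenin stain intensity; plate controls were DMSO negative control for no effect and GSK-3 inhibitor IX positive control for full effect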
#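 test system = HeLa cells, endogenous beta-catenin | dosing = single 5 µM dose plus 0.02–20 µM confirmation series | times = compound treatment 24 h, 37°C, 5% CO2 | technique = beta-catenin immunofluorescence imaging with DAPI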
# Ba/F3 V617F tox: reduced viability of JAK2V617F-dependent Ba/F3 cells, primary screen, JAK2V617F inhibitor project, cell-based, Ba/F3 EpoR-JAK2V617F, luminescence; inhibition, % at 5.6 µM; ATP luminescence; hit rate 1.1% among 220,000;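 active means inhibition above the campaign mean plus 3 SD over all tested compounds, cut at about 24% in these data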;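 further: cytokine-independent growth of Ba/F3 cells driven by EpoR plus mutant JAK2; 0% = DMSO-treated cells and 100% = JAK inhibitor I control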
# APP 5UTR inh: inhibitors of APP translation via 5'UTR reporter, primary screen, APP 5'UTR luciferase, SH-SY5Y cells. hit rate 0.82% among 190,000. inhibition, % at 2 µM. SH-SY5Y APP 5'UTR-luciferase reporter, luminescence;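 active means inhibition above a set limit, derived from the sample mean plus 3 SD, cut at about 45% in these data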
# Starred values were filed as active, the others as inactive; . = no result given.
SMILES,IEC-6 cytotox,BaF3 tox,MT stabilizer,bCat nuc transl,Ba/F3 V617F tox,APP 5UTR inh
O=C(NC(Cc1ccccc1)C(=O)O)/C(=C/c1ccc([N+](=O)[O-])cc1)NC(=O)c1ccco1 (centres undefined),-3,.,.,.,.,.
O=C(Nc1cccs1)Nc1c(F)c(F)cc(F)c1F,4,43*,3,0,30*,-22
COC(=O)c1sccc1NC(=S)N1CCN(C)CC1,1,7,4,0,-1,-6
CC(=O)n1c2ccccc2c2ccccc21,-11,5,3,.,1,4
O=S(=O)(c1ccc(Nc2ccc(-c3ccc4c(c3)OCCO4)nn2)cc1)N1CCCC1,3,5,12*,.,3,-30
Cc1ccc(C(=O)NC(=S)/C=C2\N(C)c3ccccc3C2(C)C)cc1,-1,36*,3,-1,4,-5
COc1cc(/C=C/C(=O)c2ccc(O)cc2)ccc1OCC#N,9,1,11*,-2,1,15
Cc1cc(C)c(C)c(S(=O)(=O)N2CCC(C(=O)Nc3ccc(S(=O)(=O)N4CCOCC4)cc3)CC2)c1C,2,.,.,.,.,.
Cc1c(Cl)cccc1NC(=O)CCN1C(=O)C2CC=CCC2C1=O (centres undefined),-5,.,.,.,.,.
CCCCCC(=O)c1c(C)[nH]c(C(=O)OCC)c1C,1,1,3,-2,-3,-20
Cc1ccc(-c2ccc(/C=C3\SC(N4CCOCC4)=NC3=O)o2)cc1,102*,11,5,2,-3,17
O=c1cc(-c2ccccc2F)oc2ccccc12,5,0,2,1,-4,-64
COc1ccc(-n2c(SCC(=O)NCC3CCCO3)nc3c(c2=O)SC(C)C3)cc1 (centres undefined),4,.,.,.,.,.
O=C(NNc1ccnc2cc(Cl)ccc12)C1CCCCC1,10,36*,2,3,25*,18
O=C(Nc1ccc(N2CCN(C(=O)c3ccc(Cl)cc3)CC2)cc1)c1ccc([N+](=O)[O-])o1,-4,6,6,0,3,96*
CCOC(=O)c1c(CSc2ccccc2)n(C)c2ccc(O)cc12,1,.,.,.,.,.
COc1ccc(C(=O)C(CN2CCOCC2)c2ccccc2)cc1F (centres undefined),6,49*,4,2,93*,62*
O=C(/C=C/c1cccs1)Nc1ccc(Br)cn1,81*,71*,7,166*,74*,92*
Cc1sc2cc3c(c(C(=O)c4ccccc4)[n+]2c1C)-c1cccc2cccc-3c12,6,88*,3,-1,100*,14
CC12CCC(C(=O)N(NC(=O)c3cc(Cl)ccc3O)C1=O)C2(C)C (centres undefined),-2,7,2,-3,2,-4
CCOC(=O)c1ccccc1NC(=O)CN(c1ccc(OCC)cc1)S(C)(=O)=O,0,37*,13,69*,27*,52*
COc1ccc(-c2cn(-c3ccccc3)c3[n+]2CCS3)cc1,10,67*,3,-3,76*,5
COc1ccc(C2C3=C(CC(C)(C)CC3=O)Nc3cc4c(cc32)OCO4)cc1 (centres undefined),-2,6,2,2,1,-5
CN1CCN(CC(=O)N2c3ccccc3C(C)(c3ccccc3)CC2(C)C)CC1 (centres undefined),4,3,1,1,30*,-11
COc1ccc(CCn2nnc(-c3ccc(NC(C)=O)c(Cl)c3)n2)cc1,-6,59*,2,0,-3,-4
SMILES,IEC-6 cytotox,BaF3 tox,MT stabilizer,bCat nuc transl,Ba/F3 V617F tox,APP 5UTR inh
CC(=O)Cn1cnc2c(cnn2-c2ccc(C)c(C)c2)c1=O,0,.,.,.,.,.
O=C1CCC/C(=N\NC(=O)c2ccc(COc3ccccc3-c3ccccc3)cc2)C1,0,2,4,11,-4,-5
O=[N+]([O-])c1cc(S(=O)(=O)C(F)(F)F)ccc1Sc1nc2ccccc2s1,-3,2,2,-1,-3,2
O=C(COc1ccc(-n2cnnn2)cc1)NC1CCCCC1,1,1,2,1,0,74*
CCN(c1cccc(C)c1)S(=O)(=O)c1ccc(-n2cccn2)cc1,-8,.,.,.,.,.
COc1ccc(N2C(C(C)=O)=NN(c3ccccc3)C2c2cccs2)cc1 (centres undefined),2,48*,4,.,25*,5
C#CCSc1nnc(-c2c[nH]c3ccccc23)n1C,-1,48*,2,0,30*,-54
COc1ccc(C(=O)Nc2nc3ccccc3s2)c(OC)c1,22,.,.,.,.,.
COc1cc(C2Nc3cccc4cccc(c34)N2)cc(OC)c1OC(C)=O,-2,40*,16*,-1,0,9
Cc1ccccc1S(=O)(=O)NC1=NCCCCC1,-8,1,14*,0,-1,-6
CCOC(=O)Cc1cc(=O)c2cc(C)ccc2[nH]1,4,0,.,0,-4,.
COc1ccc(C(=O)Nc2cc(OC)cc(OC)c2)cc1,9,69*,10,0,4,-125
O=C(N/N=C/c1cc(Br)ccc1O)C(=O)Nc1ccccc1OC(F)(F)C(F)F,8,3,2,-2,5,31
O=C(NCc1ccccc1)c1ccc(S(=O)(=O)N2CCCC2)cc1,4,0,2,0,-3,51*
O=C(N/N=C\c1c(O)ccc2ccccc12)c1ccc(S(=O)(=O)N2CCCCC2)cc1,-4,9,3,4,-3,86*
O=C1NCCN/C1=C\C(=O)c1cccc(Br)c1,0,1,.,1,2,.
O=S(=O)(c1cc(Br)ccc1Br)N1CCCCCC1,11,.,.,.,.,.
COc1ccc(-c2n[nH]c(C(F)(F)F)c2-c2cc3ccccc3o2)c(O)c1,3,1,30*,94*,-2,23
Cc1cc(NC(=O)Nc2cccc([N+](=O)[O-])c2)no1,4,90*,2,-1,0,-8
O=C(c1ccccc1)N(Cc1cccc(Br)c1)C1CCS(=O)(=O)C1 (centres undefined),-8,.,.,.,.,.
CC(C)c1ccc(NC(=O)COc2ccc(F)cc2C(=O)c2cnn(-c3ccccc3)c2)cc1,-4,0,20*,.,-3,-96
COc1cc(/C=C2/CC/C(=C/c3ccc(O)c(OC)c3)C2=O)ccc1O,-2,0,.,45,-4,.
O=C(/C=C/c1ccncc1)c1ccc2c(c1)OCCO2,-3,7,3,1,-3,-1
CCOC(=O)c1ccc(NC(=O)NNS(=O)(=O)c2cc(OC)ccc2OC)cc1,2,.,.,.,.,.

# Compound activity (PubChem)
